# Results gathered from unrelated publications.
# Protocols differ between the studies behind these lines.
SMILES,test system,setting,AUC(0-t)
C[C@H]1[C@@H](O)O[C@@H]2O[C@@]3(C)CC[C@H]4[C@H](C)CC[C@@H]1[C@@]24OO3,"female SCID mouse, plasma","oral, 120 mg/kg",1870 ng·h/mL
FC(F)(F)Oc1ccc(Nc2cc(-c3cn[nH]c3)ncn2)cc1,"male BALB/c mouse, plasma","oral, 20 mg/kg",6110 ng·h/mL
COc1ccc(C(O)COc2ccc(-c3csc(-c4ccc(OCC(O)c5ccc(OC)c(OC)c5)cc4)n3)cc2)cc1OC (stereo not drawn),"C57BL/6 mouse, plasma","oral, 75 mg/kg",73000 ng·h/mL
CN1CCC[C@H](CN2c3ccccc3Sc3ccccc32)C1.Cl,"mouse, plasma","oral, 64 mg/kg, single dose",6010 ng·h/mL
Cc1ccc2cncc(N3CCc4c(cc(Cn5ccnc5)cc4-c4cn(C)nc4C(F)(F)F)C3=O)c2c1,"male CD-1 mouse, plasma","oral, 10 mg/kg",4420 ng·h/mL
CN1CCN(c2nccc3nc(-c4ccc(F)c(F)c4)[nH]c23)CC1,"mouse, blood","oral, 5 mg/kg",3.25 µM·h
Cc1c2c(n(-c3ccc(F)cc3Cl)c1-c1ccc(OS(=O)(=O)CCC(F)(F)F)cc1)CCN(N1CCCCC1)C2=O,"mouse, plasma","oral, 6 µmol/kg, single dose",0.89 µM·h
CN1C(=O)c2ccccc2[S@+]([O-])c2ccc(C(=O)NCCc3cccs3)cc21,"male C57BL/6 mouse, plasma","intraperitoneal, 30 mg/kg, single dose",7800 ng·h/mL
CC[C@H](C)[C@@H]1NC(=O)[C@@](C)(NC(=O)[C@H](CCCNC(=N)N)NC(=O)[C@H](CC(C)C)NC(=O)[C@@H](NC(=O)[C@H](CCC(N)=O)NC(=O)[C@H](CC(C)C)NC(C)=O)[C@@H](C)O)CCCC=CCCC[C@@](C)(C(=O)N[C@@H](CC(C)C)C(=O)N[C@@H](Cc2ccc3ccccc3c2)C(N)=O)NC(=O)[C@H](CCCNC(=N)N)NC(=O)[C@H](CCC(N)=O)NC1=O,"male BALB/c mouse, plasma","subcutaneous, 10 mg/kg",140000 ng·h/mL
NC(=O)c1cc(Oc2ccc(NC(=O)Nc3ccc(Cl)c(C(F)(F)F)c3)c(F)c2)cc[n+]1[O-],"mouse, plasma","oral, 10 mg/kg, single dose",65 ng·h/mL
CSc1cc(Oc2ccnc3[nH]c(=O)cnc23)ccc1NC(=O)Nc1cc(C(C)(C)C)nn1-c1ccccc1,"BALB/c mouse, plasma","oral, 10 mg/kg",275 µM·h
CN1CCN(CC2CCN(c3cncc4[nH]c(-c5cc(F)cc(F)c5)nc34)CC2)CC1,"mouse, blood","oral, 10 mg/kg",3.57 µM·h
C=CC(=O)N1CC2CC(n3nc(-c4ccc(C(=O)Nc5ccccn5)cc4)c4c(N)ncnc43)CC2C1 (stereo not drawn),"SCID mouse, plasma","oral, 0.2 mg/kg",8.63 ng·h/mL
CCc1cc(C(=O)NC)c2nccc(N3CCc4c(cc(Cn5ccnc5)cc4-c4cn(C)nc4C(F)(F)F)C3=O)c2c1,"male CD-1 mouse, plasma","oral, 150 mg/kg",527000 ng·h/mL
CCOc1ccc(Cc2cc([C@@H]3O[C@H](CO)[C@@H](O)[C@H](O)[C@H]3O)ccc2Cl)cc1,"male C57BL/6 mouse, plasma","intravenous, 1 mg/kg",680 ng·h/mL
COc1nc(-c2cc(C)c(N[C@@H](C)c3ccc(F)cc3)nn2)ccc1-n1cnc(C)c1,"male CD-1 mouse, plasma","oral, 5 mg/kg, single dose",12700 ng·h/mL
COc1ccc2nccc(N3CCc4c(cc(Cn5ccnc5)cc4-c4cn(C)nc4C(F)(F)F)C3=O)c2c1,"male CD-1 mouse, plasma","oral, 50 mg/kg",33800 ng·h/mL
Cc1nc(-c2cnc(NC(C)C)n(C)c2=O)ccc1Oc1ccnc(-c2cnn(C)c2)c1,"female mouse, plasma","oral, 7.5 mg/kg, single dose",52600 ng·h/mL
